Data set [1] is described as follows: Drug excretion in F344 rat feces at 1 mg/kg, iv administered as single dose after 0 to 48 hrs by scintillation counting method. Format: ADME, organism-based. The arrangement: dose 1 mg/kg, route intravenous. To be noted: in vivo. The procedure, abridged:
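Fasted F344 rats (152–156 g iv via tail vein; 154–159 g oral; n = 4) received [14C]-labelled drug at 1 mg/kg (41.9 µCi/kg). Animals were kept in metabolic cages; urine and feces were collected to 168 h, and expired CO2 was trapped in 2-aminoethanol/2-methoxyethanol (1:1) to 48 h. Samples were counted by liquid scintillation (feces homogenized). Results are % of dose, mean ± S.D.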

A short description of data set [2]: Drug metabolism in F344 rat feces assessed as N-acetylated 1,4-dideoxy-1,4-imino-D-arabinitol formation by LC-MS/MS method. The data set is classed as ADME, tissue-based.
A short description of data set [3]: Drug metabolism in anaerobic culture broth of human feces assessed as 1,4-dideoxy-1,4-imino-D-arabinitol formation at 63.5 uCi/ml after 24 hrs at 35 degC by LC-MS/MS method. The data set is classed as ADME, tissue-based.
A short description of data set [4]: Drug excretion in cynomolgus monkey feces at 3 mg/kg, po administered as single dose after 0 to 48 hrs by scintillation counting method. The data set is classed as ADME, organism-based, Macaca fascicularis. The arrangement: dose 3 mg/kg, route oral. To be noted: in vivo. A digest of the protocol: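 Fasted cynomolgus monkeys (n = 4) received [14C]-labelled drug at 3 mg/kg, iv via saphenous vein (191 µCi/kg) or orally by stomach catheter (156.5 µCi/kg). Urine, feces and water cage-wash were collected to 336 h. Samples were counted by liquid scintillation; feces were homogenized in 4-fold water. Results are % of dose, mean ± S.D.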

Data set [5] can be described thus: Drug excretion in cynomolgus monkey urine at 3 mg/kg, po administered as single dose after 48 hrs by scintillation counting method. The conditions noted are these: in vivo.
The nature of data set [6]: AUC (0 to infinity) in F344 rat at 0.3 mg/kg, po administered as single dose by LC-MS/MS method. The conditions noted are these: plasma. The arrangement: time infinity, dose 0.3 mg/kg, route oral. The data set is classed as ADME, organism-based. A digest of the protocol: (§1)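 Fasted male F344 rats (146–185 g) or male cynomolgus monkeys (3.48–4.29 kg), n = 4 per dose, given single iv or oral dose of 0.3, 1.0, 3.0 or 10.0 mg/kg; monkeys dosed with 2-week washouts. Blood sampled to 48 h; plasma stored frozen. LC-MS/MS with deuterated internal standard. Noncompartmental analysis: AUClast by trapezoidal rule; AUC0–inf = AUClast + Ctz/terminal rate constant; mean ± S.D.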

Data set [7] is described as follows: AUClast in cynomolgus monkey at 10 mg/kg, po administered as single dose by LC-MS/MS method. The arrangement: time 0 - last, dose 10 mg/kg, route oral. To be noted: plasma. Format: ADME, organism-based, Macaca fascicularis. The procedure, abridged: as §1
A short description of data set [8]: Half life in cynomolgus monkey at 10 mg/kg, po administered as single dose by LC-MS/MS method. The data set is classed as ADME, organism-based, Macaca fascicularis. The arrangement: dose 10 mg/kg, route oral. To be noted: in vivo. A digest of the protocol:
(§2)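 Male F344 rats (146–185 g) and male cynomolgus monkeys (3.48–4.29 kg), n = 4 each, fasted overnight, received single iv or oral doses of 0.3, 1.0, 3.0 or 10.0 mg/kg. Monkeys had 2-week washouts between doses. Plasma was sampled to 48 h and assayed by LC-MS/MS with deuterated internal standard. Noncompartmental analysis: tmax observed; t1/2 by regression on ≥3 terminal log points; Vss = dose·AUMC/(AUC0–inf)²; Foral = oral/iv AUC0–inf at the same dose.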

Data set [9] is described as follows: Oral bioavailability in cynomolgus monkey at 3 mg/kg administered as single dose by LC-MS/MS method. The data set is classed as ADME, organism-based, Macaca fascicularis. The conditions noted are these: in vivo. A digest of the protocol:
as §2

The nature of data set [10]: AUClast in F344 rat at 1 mg/kg, iv administered as single dose by LC-MS/MS method. Format: ADME, organism-based. The arrangement: time 0 - last, dose 1 mg/kg, route intravenous. To be noted: plasma. The procedure, abridged:
as §1

Data set [11] in a line: AUClast in cynomolgus monkey at 3 mg/kg, iv administered as single dose by LC-MS/MS method. The arrangement: time 0 - last, dose 3 mg/kg, route intravenous. The data set is classed as ADME, organism-based, Macaca fascicularis. The conditions noted are these: plasma. A digest of the protocol: as §1
A short description of data set [12]: Half life in cynomolgus monkey at 1 mg/kg, iv administered as single dose by LC-MS/MS method. Format: ADME, organism-based, Macaca fascicularis. The arrangement: dose 1 mg/kg, route intravenous. The conditions noted are these: in vivo. A digest of the protocol: as §2
The nature of data set [13]: Cmax in cynomolgus monkey at 1 mg/kg, po administered as single dose by LC-MS/MS method. The arrangement: dose 1 mg/kg, route oral. The conditions noted are these: in vivo. Format: ADME, organism-based, Macaca fascicularis. A digest of the protocol: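 Fasted male F344 rats (146–185 g) and cynomolgus monkeys (3.48–4.29 kg), n = 4 each, received a single oral dose; monkeys had 2-week washouts. Plasma sampled up to 48 h, stored at […], assayed by LC-MS/MS with a deuterated internal standard. Cmax taken from observed data by noncompartmental analysis; mean ± S.D. (n = 3 or 4).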

The test system of a further data set is Rattus norvegicus. Kind of data set: Reduction in plasma glucose in starch loaded po dosed ZDF rat. The data set is classed as functional. A digest of the protocol:
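Male ZDF rats were acclimatized to 10 weeks of age and fasted overnight (n = 8 per group). They were given oral compound (0–0.1 mg/kg) in starch suspension (2 g/kg); a nonstarch control received water at 10 ml/kg. Plasma glucose was measured at −15 min (taken as baseline) and at 0.5, 1, 2 and 4 h with an automatic analyzer. ΔAUC of glucose change was calculated by the trapezoidal rule. ED50 came from a sigmoid Emax model bounded by the starch and nonstarch controls, and groups were compared by Dunnett test.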

Data set [14] can be described thus: AUC (0 to infinity) in cynomolgus monkey at 0.3 mg/kg, iv administered as single dose by LC-MS/MS method. The data set is classed as ADME, organism-based, Macaca fascicularis. The arrangement: time infinity, dose 0.3 mg/kg, route intravenous. The conditions noted are these: plasma. The procedure, abridged:
as §1

A short description of data set [15]: Clearance in F344 rat at 10 mg/kg, iv administered as single dose by LC-MS/MS method. Format: ADME, organism-based. The arrangement: dose 10 mg/kg, route intravenous. The conditions noted are these: in vivo. A digest of the protocol: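 Fasted male F344 rats (146–185 g) and male cynomolgus monkeys (3.48–4.29 kg), n = 4 each, received a single iv dose; monkeys had 2-week washouts between doses. Blood was sampled up to 48 h and plasma stored at […]. Plasma parent was quantified by LC-MS/MS with a deuterated internal standard. CL = dose/AUC0–inf by noncompartmental analysis; mean ± S.D.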

Data set [16] in a line: Volume of distribution at steady state in F344 rat at 3 mg/kg, iv administered as single dose by LC-MS/MS method. The data set is classed as ADME, organism-based. The arrangement: dose 3 mg/kg, route intravenous. To be noted: in vivo, read-out: Vdss. The procedure, abridged:
as §2

Data set [17] is described as follows: Volume of distribution at steady state in F344 rat at 10 mg/kg, iv administered as single dose by LC-MS/MS method. To be noted: in vivo, read-out: Vdss. Format: ADME, organism-based. The arrangement: dose 10 mg/kg, route intravenous. A digest of the protocol: as §2
A short description of data set [18]: Volume of distribution at steady state in cynomolgus monkey at 3 mg/kg, iv administered as single dose by LC-MS/MS method. The arrangement: dose 3 mg/kg, route intravenous. Format: ADME, organism-based, Macaca fascicularis. To be noted: in vivo, read-out: Vdss. A digest of the protocol: as §2
A short description of data set [19]: Volume of distribution at steady state in cynomolgus monkey at 10 mg/kg, iv administered as single dose by LC-MS/MS method. The data set is classed as ADME, organism-based, Macaca fascicularis. The arrangement: dose 10 mg/kg, route intravenous. To be noted: in vivo, read-out: Vdss. The procedure, abridged: as §2
Data set [20] is described as follows: Tmax in F344 rat at 0.3 mg/kg, po administered as single dose by LC-MS/MS method. The arrangement: dose 0.3 mg/kg, route oral. To be noted: in vivo. Format: ADME, organism-based. A digest of the protocol: as §2
Data set [21] in a line: AUC (0 to infinity) in F344 rat at 0.3 mg/kg, iv administered as single dose by LC-MS/MS method. The arrangement: time infinity, dose 0.3 mg/kg, route intravenous. Format: ADME, organism-based. The conditions noted are these: plasma. A digest of the protocol: as §1
The nature of data set [22]: AUC (0 to infinity) in F344 rat at 3 mg/kg, po administered as single dose by LC-MS/MS method. The data set is classed as ADME, organism-based. The arrangement: time infinity, dose 3 mg/kg, route oral. To be noted: plasma. A digest of the protocol: as §1
Data set [23] can be described thus: AUClast in F344 rat at 0.3 mg/kg, po administered as single dose by LC-MS/MS method. The arrangement: time 0 - last, dose 0.3 mg/kg, route oral. The conditions noted are these: plasma. The data set is classed as ADME, organism-based. The procedure, abridged:
as §1

The nature of data set [24]: Half life in F344 rat at 10 mg/kg, po administered as single dose by LC-MS/MS method. The data set is classed as ADME, organism-based. The arrangement: dose 10 mg/kg, route oral. To be noted: in vivo.

This note sets out measurements from ChEMBL document CHEMBL3526127, “Absorption, elimination, and metabolism of CS-1036, a novel α-amylase inhibitor in rats and monkeys, and the relationship between gastrointestinal distribution and suppression of glucose absorption” (Drug Metab Dispos, 2013).

Take `C[C@H]1O[C@@H](O[C@H]2[C@H](O)[C@@H](O)[C@@H](O[14C@H]3[14C@H](O)[14CH2]N[14C@@H]3[14CH2]O)O[C@@H]2CO)[C@H](O)[C@@H](O)[C@@H]1O`: the results for the Drug excretion in data set [1], in data set [4] and in [5] were 15.66%, 78.5% and 2.9%, respectively. For the same molecule, the Drug metabolism entry in data set [2] and in data set [3] was “metabolite_detected” each time.

In the case of `C[C@H]1O[C@@H](O[C@H]2[C@H](O)[C@@H](O)[C@@H](O[C@H]3[C@H](O)CN[C@@H]3CO)O[C@@H]2CO)[C@H](O)[C@@H](O)[C@@H]1O`, the AUC(0-inf) (in general, total exposure, with the tail of the curve extrapolated) in data set [6] amounted to 45.6 ng·h/mL; in data set [14], 2010 ng·h/mL; in data set [21] it was 1870 ng·h/mL; in data set [22], 325 ng·h/mL. For the same molecule, the AUC(0-t) (usually the area under the concentration-time curve up to a stated or last time point) is 869 ng·h/mL in data set [7], 4920 ng·h/mL in data set [10], 18100 ng·h/mL in data set [11] and 42.1 ng·h/mL in [23]. Also, the half-life – broadly, the time in which the quantity being followed falls by half – in data set [8] was 12.6 h; in [12], 21.4 h; in [24], 18.3 h. The bioavailability (as a rule, the share of a dose that reaches the circulation, judged against a reference dose that is usually intravenous) in data set [9] was 1.05%. Moreover, the highest level in data set [13] (Cmax) was 15.3 ng/mL. In addition, the 50% effect level with Rattus norvegicus (ED50) was put at a dose of 0.015 mg/kg. Moreover, the inhibition result in the data set with Rattus norvegicus was “Dose-dependent effect”. Also, the clearance (as a rule, the volume of plasma or blood freed of the substance per unit of time) in data set [15] amounted to 3.16 mL/min/kg. For the same molecule, the Vd in [16] stood at 0.219 L/kg; in [17] it was 0.222 L/kg; in data set [18], 0.262 L/kg; in data set [19], 0.217 L/kg. Also, the time to peak (Tmax) (in general, the time from dosing to the highest level) in data set [20] was found to be 0.5 h.
